VLA-4 inh: inhibition in a human VLA-4 binding assay. AID 2557. P13612. 330,000 tested, 0.2% active. VLA-4 expressing cells, ligand binding flow cytometry. inhibition, % (about 7 µM as worked out from the volumes in the protocol); in the data active = inhibition above about 50%
JMJD2C inh: human JMJD2C demethylase inhibition; inhibition, % at 2.35 µM; 330,000 tested, 0.069% active; GST-JMJD2C(1-420) H3K9me3 demethylation, DELFIA europium; Q9H3R0;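 active = more than half of a compound's replicate wells show inhibition beyond 50%, single wells judged on their own value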;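 also: signal counts dimethyl H3K9 product captured on neutravidin plate; 0% = median of DMSO wells and 100% = 0.3 times that DMSO median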
Target sequence (Q9H3R0 1-420 limits assumed): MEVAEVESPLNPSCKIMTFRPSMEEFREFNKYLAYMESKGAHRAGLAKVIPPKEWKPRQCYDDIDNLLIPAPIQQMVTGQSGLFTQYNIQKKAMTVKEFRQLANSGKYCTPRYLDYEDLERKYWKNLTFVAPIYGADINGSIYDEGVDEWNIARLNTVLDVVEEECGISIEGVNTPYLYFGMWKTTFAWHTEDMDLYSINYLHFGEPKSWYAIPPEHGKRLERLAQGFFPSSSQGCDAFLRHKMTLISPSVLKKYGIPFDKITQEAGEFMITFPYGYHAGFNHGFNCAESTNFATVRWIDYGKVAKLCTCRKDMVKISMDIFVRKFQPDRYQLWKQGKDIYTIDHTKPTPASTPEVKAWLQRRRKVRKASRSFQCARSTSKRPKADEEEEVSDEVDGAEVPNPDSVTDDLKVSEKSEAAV
GRK2 inh: human GRK2 inhibition via aptamer displacement; AID 488847; bead flow cytometry, FAM-aptamer displacement from GRK2; inhibition of aptamer binding, % at 10 µM; 330,000 tested, 0.59% active; P25098;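 active = inhibition of aptamer binding above 40%, roughly 3 SD of noise, on plates passing a quality check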;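 also: median bead fluorescence of bound FAM aptamer so fluorescent compounds give negative values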
procasp3 activ: activates human procaspase-3; 330,000 tested, 0.11% active; recombinant procaspase-3 D3A, Ac-DEVD-pNA absorbance 405 nm; activation, % at 8.5 µM; AID 463141;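 active = activation above the mean of all tested compounds plus 3 SD, cut at about 21% in these data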;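 also: 0% = DMSO alone and 100% = DMSO wells spiked with extra 5 µM PC-3 D3A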
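assay system = Procaspase-3 D3A mutant | signal = absorbance at 405 nm, 0 and 120 min | times = 1 h preincubation plus 2 h reaction at 25 °C | repeats = single replicate | read-out = % activation between DMSO and enzyme-spiked controls | medium = Zinc-free HEPES saline buffer with Triton X-100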
proCasp7 act: activates human procaspase-7, counter-screen for procaspase-3 activators. P55210. recombinant procaspase-7, Ac-DEVD-pNA absorbance 405 nm; D23A/D198A/D206A triple mutant, cannot self-cleave; scale: DMSO 0, 5 µM enzyme 100. activation, % at 8.5 µM. 330,000 tested, 0.093% active;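 active = percent activation above the screen-wide mean plus 3 SD, cut at about 25% in these data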
Target sequence (P55210 whole entry D23A/D198A/D206A): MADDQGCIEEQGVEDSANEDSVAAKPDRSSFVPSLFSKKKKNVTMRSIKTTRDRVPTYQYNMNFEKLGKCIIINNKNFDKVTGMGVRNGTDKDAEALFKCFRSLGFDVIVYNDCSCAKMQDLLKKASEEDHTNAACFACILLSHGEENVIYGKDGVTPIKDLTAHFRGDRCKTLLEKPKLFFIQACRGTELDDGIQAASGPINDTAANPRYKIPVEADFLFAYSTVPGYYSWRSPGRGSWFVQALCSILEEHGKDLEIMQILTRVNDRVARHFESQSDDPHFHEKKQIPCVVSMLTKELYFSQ
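Material: Procaspase-7 triple mutant (PC-7 D3A) | Quantity: 2 µM procaspase-7 mutant as dispensed | Reagent: DEVD-pNA substrate | Times: 1 h preincubation, 2 h reaction | Technique: 405 nm absorbance of p-nitroaniline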
Hep lipid drop: hepatic lipid droplet formation modulation; 240,000 tested, 0.4% active; inhibition, % at 6.5 µM; AML12 mouse hepatocytes, oleate lipid droplets, BODIPY imaging; AID 1656;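 active = lipid droplet intensity inhibited by at least 50%, with more than 500 cells counted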
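Assay system: AML12 mouse liver cells | Compound: 6.5 µM single-point dosing | Schedule: Overnight exposure | Technique: Fluorescence imaging, 20x objective, two fields per well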
GRK2 CP1: confirmation of human GRK2 inhibitors displacing RNA aptamer; shares compounds with GRK2 inh; AID 504451; bead-bound GRK2, FAM-aptamer displacement, flow cytometry; 2,000 tested, 4% active; aptamer displacement, % at 10 µM;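 active = aptamer displacement above 40%, near three times the noise of non-fluorescent compounds, on plates passing quality checks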;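 also: negative values mostly reflect intrinsic compound fluorescence rather than true enhancement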
FAM quench CP1: quenches fluorescent RNA aptamer, GRK2 hit artifact | shares compounds with GRK2 inh | Carboxyfluorescein RNA aptamer on beads, flow cytometry quenching; active compounds read low | fluorescence response (% of DMSO), % at 10 µM | 2,000 tested, under 10 active | AID 504580;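 active = compounds that quench the bead-bound fluorescent RNA probe, cutting fluorescence to under half of the solvent control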;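 also: counterscreen run without GRK2 so only probe quenching by compound is measured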
GRK2 CP2: confirmation of human GRK2 inhibitors binding RNA aptamer site; shares compounds with GRK2 inh; bead-bound GRK2, FAM-aptamer displacement, flow cytometry; inhibition of aptamer binding, % at 10 µM; 360 tested, under 10 active;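 active = inhibition of aptamer binding above 40%, about triple the noise seen with nonglowing compounds, on plates passing quality control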;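 also: negative values mostly come from compounds that fluoresce themselves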
FAM quench SP: counter-screen for GRK2 binding hits: quenchers of fluorescent RNA aptamer; shares compounds with GRK2 inh; carboxyfluorescein RNA aptamer beads, flow cytometry quenching; active compounds read low; fluorescence response vs DMSO, % at 10 µM; 360 tested, under 10 active; AID 588494;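 active = response vs DMSO under 50%, meaning signal dropped by over half, treated as fluorescence quencher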;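 also: labelled aptamer on streptavidin beads without GRK2 as a quench counter-screen; 100% = bead fluorescence of DMSO wells and lower means quenching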
Active calls of the source: *; ? = inconclusive; / = no result shown. The list is not random: actives were taken first. Their share in the collection is about 1.3%.

SMILES	VLA-4 inh	JMJD2C inh	GRK2 inh	procasp3 activ	proCasp7 act	Hep lipid drop	GRK2 CP1	FAM quench CP1	others
COc1ccc(OC)c(C2=NO[C@@H]3C(=O)N(c4cc(Cl)ccc4OC)C(=O)[C@H]23)c1	0.0	5.5	2.0	1.5	4.9	-3.6	/	/	GRK2 CP2=4.6;FAM quench SP=?
CCC(=O)N1CCc2cc(S(=O)(=O)CCC(=O)Nc3ccc(CC)cc3)ccc21	-0.7	-35.1	1.0	7.5	-6.3	-0.5	/	/	GRK2 CP2=11.5;FAM quench SP=99.0
O=c1[nH]c2ccc(NC(=S)NC3CCCCC3)cc2[nH]1	0.9	-25.1	0.0	-14.1	-0.4	-1.9	/	/
COC(=O)Cc1ccc(OC(=O)CCS(=O)(=O)c2ccc(Cl)cc2)cc1	-5.3	3.0	2.0	4.5	3.9	/	/	/
Cc1cc(-c2cccnc2)c(C#N)c(SCC#N)n1	-5.4	-2.7	84.0*	9.4	3.4	-3.8	0.8	98.1
CCn1nc(C(=O)Nc2cccc(C(F)(F)F)c2)c(Cl)c1Cl	6.4	-11.9	53.0*	-4.8	-1.2	/	1.1	102.5
CCOc1ccc(N(CC(=O)NCc2ccccc2OC)S(C)(=O)=O)cc1	-12.5	-1.4	53.0*	-3.8	0.9	/	-0.4	97.6
CCOc1ccc(NC(=O)C2CC(=O)OC2c2ccccc2)cc1 (stereo unspecified)	-0.1	0.2	82.0*	5.4	1.7	-0.9	-3.7	86.1
CC(C)OCCCNc1ccc(N2C(=O)CCCC2=O)cc1[N+](=O)[O-]	5.5	10.6	0.0	-4.1	0.8	7.8	/	/
C=C(C)C1CC=C(C)/C(=N/NC(=O)c2ccccc2[N+](=O)[O-])C1 (stereo unspecified)	1.1	26.9	0.0	9.8	13.4	4.9	/	/
O=C(O)C1CC(c2cccc(Br)c2)=NO1 (stereo unspecified)	13.5	-21.0	0.0	9.8	5.7	-2.8	/	/	GRK2 CP2=-4.9;FAM quench SP=107.0
Nc1c(C(=O)CSc2nncn2-c2ccccc2)c(=O)[nH]c(=O)n1C1CC1	-3.0	7.9	61.0*	-4.6	6.9	/	-0.9	94.8
COC(=O)c1c(C)nc(C)c(C(=O)OC)c1-c1ccc(OC)c(OC)c1	3.1	-6.1	54.0*	-2.9	1.1	-0.3	-3.8	99.5
Cc1cccc(C)c1NC(=O)CSc1nnc(-c2ccco2)c(-c2ccco2)n1	20.5	-17.7	47.0*	-23.9	-21.6	/	13.6	100.0
CC1CCC2(CC1)NC(=O)N(CC(=O)N1c3ccccc3CC1C)C2=O (stereo unspecified)	0.0	3.6	0.0	6.9	7.8	/	/	/
CCC(C)(C)n1nnnc1C(c1ccc2ncccc2c1)N1CCN(c2nc3ccccc3s2)CC1 (stereo unspecified)	20.7	-8.4	25.0	-6.8	-10.9	3.8	2.7	74.8
O=C(N/N=C/c1c(O)ccc2ccccc12)Nc1ccccc1	-1.9	-2.6	43.0*	-16.9	-48.7	/	-2.4	99.5
C/C(=N\NC(=O)c1nn(C)c(C)c1Br)c1ccc(NC(=O)C2CCCC2)cc1	9.9	1.8	0.0	/	/	23.0	/	/
CC(C)CN1C(=O)C(=O)N(CC(=O)c2ccc[nH]2)C1=O	2.1	3.7	0.0	-4.8	13.5	/	/	/
C=CCSC1=C(C#N)C(c2ccccc2OCC)CC(=O)N1 (stereo unspecified)	-5.1	-9.0	37.0	-9.3	-7.5	-26.9	1.0	100.6
O=C(Nc1ccc(NC(=O)c2ccccc2Cl)cc1)c1cccnc1	13.5	3.3	3.0	0.9	3.2	9.9	/	/
CC(=O)C1=C(C)Nc2ncnn2C1c1cccc(O)c1 (stereo unspecified)	6.5	29.4	0.0	2.4	4.2	-17.9	/	/
Cc1cc(/C=N/N2CCN(C)CC2)c(C)n1-c1ccccc1F	0.9	5.5	50.0*	0.8	-3.4	3.7	0.8	99.5
C/C(CCC(=O)O)=N/Nc1ccc([N+](=O)[O-])cc1[N+](=O)[O-]	6.3	-4.5	0.0	-13.6	-1.6	14.1	/	/
Cc1ccc(C2=NN(C(=O)CCC(=O)O)C(c3cn(-c4ccccc4)nc3-c3ccc(C)cc3)C2)cc1 (stereo unspecified)	25.5	3.6	7.0	9.8	3.1	5.1	0.1	103.0
SMILES	VLA-4 inh	JMJD2C inh	GRK2 inh	procasp3 activ	proCasp7 act	Hep lipid drop	GRK2 CP1	FAM quench CP1	others
CC(=O)Nc1ccc(N=Cc2c(O)ccc3ccccc23)cc1	10.2	-7.3	0.0	0.2	-12.1	3.5	/	/
CSCC[C@H](NC(=O)COc1ccc(Cl)cc1)c1nc2ccccc2[nH]1	-5.2	3.4	98.0*	-5.6	-0.1	-31.0	0.8	93.8
CCCCn1c(N)c(N(CC)C(=O)c2ccccc2F)c(=O)[nH]c1=O	7.8	11.0	0.0	1.3	2.1	-10.8	/	/
Cc1cccc(C)c1OCC(=O)N/N=C/c1cccnc1	-2.2	/	6.0	0.8	3.2	1.6	/	/
Cn1c(=O)c(=O)n(C)c2cc(N3CCOCC3)c(NS(=O)(=O)c3ccc(F)c(Cl)c3)cc21	15.8	-5.6	0.0	-0.3	-11.8	-24.5	/	/
C[C@H](CO)N1C[C@H](C)[C@@H](CN(C)S(=O)(=O)c2cccs2)Oc2ccc(NC(=O)Cn3cnnn3)cc2C1=O	29.6	/	5.0	5.2	12.9	/	/	/
Cc1ccc(C(OCC(O)CN2CCCCC2CO)c2ccccc2)cc1 (stereo unspecified)	2.1	-25.5	0.0	5.2	2.6	16.3	/	/
CN(C)c1ccc(CNC(=O)CCS(=O)(=O)c2ccc3c(c2)n(C)c(=O)c(=O)n3C)cc1	8.7	-6.9	60.0*	1.6	5.4	-0.1	19.4	98.1	GRK2 CP2=31.5;FAM quench SP=101.0
CCN(CC)S(=O)(=O)c1ccc(/C=C/C(=O)OCC(=O)N(C(C)C)C(C)C)cc1	-4.7	-31.2	0.0	12.4	3.0	20.8	/	/
O=C(Nc1ccc(Cl)cn1)c1ccc(-c2cc(Cl)ccc2Cl)o1	-4.3	7.2	42.0*	-3.1	-1.5	/	/	/	GRK2 CP2=-25.5;FAM quench SP=100.0
Cc1cnc(C(=O)OCC(=O)c2ccc(C)s2)cn1	4.2	3.4	45.0*	2.5	1.3	/	-1.2	103.3
COc1c2ccoc2cc2oc(C)cc(=O)c12	-9.1	-0.9	0.0	-4.1	10.4	/	/	/
CC[C@@H](C)[C@@H]1CN([C@@H](CN2CCC[C@H]2CN2C(N)=NC[C@H]2CC(C)C)C(C)C)C(=N)N1CCc1ccc(Cl)c(Cl)c1	-8.0	/	0.0	1.2	8.0	/	/	/

Bioassay records from PubChem BioAssay.
